Assay results as given in ChEMBL document CHEMBL1150225, “Cytotoxic cholestane glycosides from the bulbs of Ornithogalum saundersiae” (J Nat Prod, 2001).

Test system: HL-60
Test: Cytotoxicity against human HL60 cells after 72 hrs by MTT assay
Type: functional, cell-based
Details: HL-60, 72 h
Summary of the method: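 HL-60 leukemia cells kept in RPMI 1640 with 10% fetal bovine serum, L-glutamine, 100 units/mL penicillin and 100 μg/mL streptomycin. Cells at 3 × 10^4 cells/mL exposed continuously to compound for 72 h. Growth read by MTT reduction. IC50 (50% inhibition) calculated from each compound's dose–response curve.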

SMILES	IC50
CC(C)CCC(O)[C@@H](C)[C@@]1(O)[C@@H](O[C@@H]2OC[C@H](O)[C@H](O[C@@H]3OC[C@@H](O)[C@H](O)[C@H]3O)[C@H]2O)C[C@H]2[C@@H]3CC=C4C[C@@H](O)CC[C@]4(C)[C@H]3CC[C@@]21C (some centres not stated)	8.3 µM
CC(C)CCC(=O)[C@@H](C)[C@@]1(O)[C@@H](O[C@@H]2OC[C@H](O)[C@H](O[C@@H]3OC[C@@H](O[C@@H]4O[C@H](CO)[C@@H](O)[C@H](O)[C@H]4O)[C@H](O)[C@H]3O)[C@H]2O)C[C@H]2[C@@H]3CC=C4C[C@@H](O)CC[C@]4(C)[C@H]3CC[C@@]21C	> 10 µM
